In the library only some 3.5% were active in any assay of this set; here they are far more common.
PGC1a acetyl inh: inhibitors of PGC1a acetylation signal, primary screen, cell-based, U2OS, AlphaScreen, inhibitor mode; AlphaScreen anti-acetyl-lysine; with virally co-expressed GCN5 acetyltransferase; inhibition, % at 15.6 µM; actives 0.17% (n = 350,000); AID 651687, 2012;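 active means every replicate shows inhibition of at least 40%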;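 further: 0% = neutral control wells and 100% = positive control wells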
ERAP1 HTS inh: human ERAP1 aminopeptidase inhibitors, primary screen, biochemical, single point, plate reader; Endoplasmic reticulum aminopeptidase 1 (Homo sapiens), Q9NZ08; recombinant ERAP1, Leu-AMC fluorescence, 60 min; inhibition, % at 10.7 µM; actives 0.15% (n = 340,000);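 active means mean replicate inhibition of at least 30%, or all replicates individually reaching that 30% level; inactive means mean below 30% and not every replicate reaching it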;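 further: 0% = neutral control wells and 100% = L-leucinethiol positive control wells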
Target sequence (Q9NZ08 whole entry, looked up): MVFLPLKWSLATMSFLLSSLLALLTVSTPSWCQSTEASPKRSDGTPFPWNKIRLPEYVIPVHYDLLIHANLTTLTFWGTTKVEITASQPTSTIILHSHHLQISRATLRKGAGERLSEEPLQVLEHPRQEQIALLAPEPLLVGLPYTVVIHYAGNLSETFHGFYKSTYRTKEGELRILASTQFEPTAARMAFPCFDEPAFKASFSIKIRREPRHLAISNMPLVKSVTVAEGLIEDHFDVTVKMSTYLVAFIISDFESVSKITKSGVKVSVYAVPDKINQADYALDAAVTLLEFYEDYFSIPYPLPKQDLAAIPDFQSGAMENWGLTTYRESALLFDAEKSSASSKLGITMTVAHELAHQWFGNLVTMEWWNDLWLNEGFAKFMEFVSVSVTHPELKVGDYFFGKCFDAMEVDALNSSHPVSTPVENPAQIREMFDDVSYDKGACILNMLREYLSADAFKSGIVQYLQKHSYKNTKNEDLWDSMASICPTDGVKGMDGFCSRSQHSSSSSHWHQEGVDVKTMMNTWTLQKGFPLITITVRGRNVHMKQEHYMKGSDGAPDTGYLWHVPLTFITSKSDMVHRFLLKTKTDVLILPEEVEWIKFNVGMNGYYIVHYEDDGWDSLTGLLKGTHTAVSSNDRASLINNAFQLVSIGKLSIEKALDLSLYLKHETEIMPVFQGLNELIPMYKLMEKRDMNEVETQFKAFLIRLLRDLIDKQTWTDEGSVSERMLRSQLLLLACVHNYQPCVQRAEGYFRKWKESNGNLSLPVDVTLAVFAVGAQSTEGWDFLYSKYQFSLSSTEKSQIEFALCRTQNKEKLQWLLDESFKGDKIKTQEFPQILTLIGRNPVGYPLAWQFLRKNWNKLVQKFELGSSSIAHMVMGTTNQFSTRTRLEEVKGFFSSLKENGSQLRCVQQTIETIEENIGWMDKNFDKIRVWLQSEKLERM
Cneo AK release: Cryptococcus neoformans cell lysis inducers, primary screen, AK release luminescence, single concentration | C. neoformans lysis, adenylate kinase release luminescence, 4 h; normalised: neutral wells 0, clomiphene wells 100 | lysis activity, % at 15 µM | actives 0.2% (n = 360,000) | AID 651654, 2012;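 active means mean lysis activity across replicates of at least 80%, whatever share of replicates individually reach that level; inactive means mean lysis activity below 80%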
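read-out = cell lysis signal | test system = log-phase Cryptococcus neoformans yeast cells | input = cells at 5 × 10^6 per mL | medium = fresh YPD growth medium | signal = luminescent adenylate kinase detection reagent | timing = 4 h at 37 °C static, read 1 h later | dosing = single dose | controls = Clomiphene as positive lysis control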
HIV Env fusion: inhibitors of HIV-1 Env-driven cell-cell fusion, primary screen, HeLa-JRFL effector, CEM21 target cells, luciferase | inhibition, % at 12.3 µM | actives 1.1% (n = 360,000) | AID 651610, 2012;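 active means mean replicate inhibition score of at least 50 and every replicate individually at or above 50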;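 further: 0% = plate neutral controls and 100% = maraviroc near 300 nM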
Ecoli rRNA inh: reduced GFP signal of wild-type E. coli, primary screen, bacterial rRNA inhibitor project, GFP/RFP fluorescence, OD600, single point; E. coli WT GFP vs humanized-ribosome RFP mutants, 24 h; hits give low values; DMSO median 0, no signal -100; GFP signal change (wild-type ribosome), % (concentration not given with the values); actives 1.6% (n = 350,000); AID 720706, 2013;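 active means significant combined selectivity score with lowered wild-type GFP, culture density cut under 30%, mutant RFP and density less affected; inactive means any of these conditions unmet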
FGF22 binding: binders of human FGF22 protein, primary screen, FGF22 synaptogenesis inhibitor project, biophysical, thermal shift, single point; AID 651658, 2012; recombinant FGF22 thermal shift, SYPRO orange fluorescence; percent of sucrose octasulfate shift, DMSO zero; actives 1.5% (n = 340,000); Fibroblast growth factor 22 (Homo sapiens), Q9HCT0; activity (Tm shift, normalised), % at 9.99 µM;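 active means mean Tm shift, scaled 0 neutral to 100 positive control, at about 1.3% or above, every replicate too, limit read from the data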
* marks the source's active call; other numbers are inactive results; ? = inconclusive; . = not tested or not shown; [ ] = dose if it differs, or a comment.

SMILES | PGC1a acetyl inh | ERAP1 HTS inh | Cneo AK release | HIV Env fusion | Ecoli rRNA inh | FGF22 binding
CCOc1ccccc1N1CCN(C(=O)c2ccccc2OCc2c(C)noc2C)CC1 | -5.9 | -2.3 | -0.3 | -46.0 | -16.0* | 0.1
O=C(C[C@H]1C[C@@H]2c3cc(NC(=O)Nc4ccccc4)ccc3O[C@@H]2[C@@H](CO)O1)NCc1ccccc1 | -0.4 | 2.1 | -0.2 | -16.2[16.7 µM] | -3.2 | -0.5
C/C=C/c1ccc([C@@H]2[C@H](CO)N(C(=O)CC)C23CN(C(=O)c2ccccc2)C3)cc1 | -1.1 | -0.4 | . | . | -2.2 | 0.6
Cc1ccc(C(=O)N/C(=C\c2ccc(-c3cccc([N+](=O)[O-])c3)o2)C(=O)NCCCN(C)C)cc1 | 4.0 | -0.5 | -4.4 | -10.2 | -29.2* | -0.1
CC(C)n1c(=O)c2ccccc2n1Cc1cn(-c2ccccc2)nn1 | -2.6 | 1.2 | 1.1 | -13.8 | -20.7 | 0.0
Cc1ccccc1S(=O)(=O)N1CC[C@@H]2[C@H]1c1cc(-c3ccccc3)ccc1N(C)[C@H]2CO | 4.5 | 0.2 | 60.4 | . | -2.5 | 0.2
O=C(C(=O)N1CCC(CNS(=O)(=O)c2ccc(F)c(F)c2)CC1)c1cc2ccccc2o1 | . | 4.5 | . | -35.8 | -12.4* | 0.0
N#Cc1ccccc1OCC(=O)Nc1cccc(S(=O)(=O)N2CCCCCC2)c1 | -9.8 | -0.8 | 3.4 | 11.6 | -3.1 | 0.0
CC(C)[C@H](NC(=O)c1ccco1)C(=O)NC12CC3CC(CC(C3)C1)C2 | . | -3.4 | . | 57.6* | 16.0 | 0.7
O=C(C[C@@H]1C[C@H]2c3cc(NC(=O)C4CCOCC4)ccc3O[C@H]2[C@@H](CO)O1)NCc1ccccc1 | 6.5 | -0.1 | -0.8 | 90.2*[16.7 µM] | 1.1 | -0.3
CCC1COC(c2cccn2Cc2ccc(Cl)cc2)=N1 (stereo not given) | -7.0 | 2.4 | -6.6 | 18.2 | -22.4* | 0.2
Cc1cccc(NC(=S)NC(=O)c2oc3ccccc3c2C)n1 | 5.7 | 1.3 | -5.4 | -20.4 | -1.9 | 43.2*
COc1cc(OC)c(C(=O)OCC(=O)Nc2cccc(S(=O)(=O)NC3=NCCCCC3)c2)cc1OC | -7.1 | 2.9 | 0.7 | . | . | -0.1
CN(c1ccccc1)S(=O)(=O)c1ccccc1Br | -6.4 | 0.4 | 1.3 | -20.1 | -38.4* | 0.4
COc1ccc(NC(=O)O[C@@H](C)[C@@H]2CN3CCc4c([nH]c5ccc(-c6ccc(OC)cc6)cc45)[C@@H]3C[C@@H]2N(C)C(=O)Nc2ccc(OC)cc2)cc1 | -10.5 | . | -1.9 | 25.5 | -26.6* | -0.1
COc1ccccc1C(=O)Nc1ccc2c(c1)OC[C@H](C)N(C(C)=O)C[C@@H](C)[C@@H](OC)CN(C)C2=O | 14.4 | . | -1.8 | 4.0[16.7 µM] | -0.2 | -0.1
CC(NC(=O)COC(=O)C12CC3CC(CC(O)(C3)C1)C2)c1ccccc1 (stereo not given) | . | 3.8 | . | 15.4 | 1.6 | 43.1*
O=C(Nc1cscc1S(=O)(=O)c1ccccc1)c1ccccc1Cl | 6.0 | . | -0.9 | 8.0 | -21.8* | -0.2
Cc1ccccc1OCC(=O)NC1=NCCS1 | . | -0.5 | -0.5 | -59.1 | 3.5 | .
CN(C)c1ncnc2c1ccn2C1OC(CO)C(O)C1O (stereo not given) | 52.5* | -0.5 | 7.4 | 76.7* | 10.8 | -0.3
Cc1ccc(C(=O)OCC(=O)NCc2ccco2)s1 | . | 0.1 | . | 21.3 | 10.4 | 44.1*
O=C(CCN1CCCCC1)N[C@@H]1CC[C@H](CCn2cc(-c3ccccc3)nn2)O[C@@H]1CO | 7.5 | -1.5 | 0.0 | -8.3[16.7 µM] | 0.9 | -0.5
COc1cccc(C(=O)NCCS(=O)(=O)NCCc2ccc(OC)c(OC)c2)c1 | 10.0 | -3.4 | -0.9 | -14.0 | 1.9 | -0.3
C[N+]1(CC(O)COCC2COc3ccccc3O2)CCOCC1 (stereo not given) | -16.0 | 104.0* | . | ? | 20.5 | 0.0
Cn1c(=O)[nH]c(=O)c2c1nc(N)n2Cc1ccccc1 | -12.4 | -4.1 | 0.0 | 5.1 | 5.2 | -0.1
c1ccc(-c2cc(N3CCCCC3)nc(-c3ccccc3)n2)cc1 | -6.3 | . | -3.5 | -26.5 | . | .
C[C@@H]1CN([C@H](C)CO)C(=O)Cc2cc(NC(=O)Nc3cccc4ccccc34)ccc2O[C@@H]1CN(C)S(=O)(=O)c1cccs1 | 8.2 | . | -0.2 | ? | 1.1 | -0.3

From PubChem
